According to ChEMBL document CHEMBL4334552, “Discovery of BMS-986260, a Potent, Selective, and Orally Bioavailable TGFβR1 Inhibitor as an Immuno-oncology Agent” (ACS Med Chem Lett, 2020):
The source made the active and inactive calls. The rule behind the calls is not given here.

Legend:
[1] = Total AUC in Sprague Dawley rat at 5 mg/kg, iv; type: ADME, organism-based; parameters: dose 5 mg/kg, route intravenous, time AUCmax; conditions: in vivo
Summary of the method: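 Male Sprague–Dawley rats (n = 3) received a PEG400 solution iv at 5 mg/kg and po at 10 mg/kg.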

[2] = Protein binding in mouse serum assessed as unbound fraction; type: ADME, cell-free
[3] = Protein binding in dog serum assessed as unbound fraction; type: ADME, cell-free, Canis lupus familiaris
[4] = Half life in mouse liver microsomes in presence of UGT/UDPGA; type: ADME, Microsome
Cytochrome P450 1A2 = molecular target: T1, Cytochrome P450 1A2 (Homo sapiens, UniProt P05177); test: Induction of recombinant CYP1A2 (unknown origin) up to 24 microM; type: ADME; conditions: recombinant enzyme
T1 sequence (P05177 whole entry): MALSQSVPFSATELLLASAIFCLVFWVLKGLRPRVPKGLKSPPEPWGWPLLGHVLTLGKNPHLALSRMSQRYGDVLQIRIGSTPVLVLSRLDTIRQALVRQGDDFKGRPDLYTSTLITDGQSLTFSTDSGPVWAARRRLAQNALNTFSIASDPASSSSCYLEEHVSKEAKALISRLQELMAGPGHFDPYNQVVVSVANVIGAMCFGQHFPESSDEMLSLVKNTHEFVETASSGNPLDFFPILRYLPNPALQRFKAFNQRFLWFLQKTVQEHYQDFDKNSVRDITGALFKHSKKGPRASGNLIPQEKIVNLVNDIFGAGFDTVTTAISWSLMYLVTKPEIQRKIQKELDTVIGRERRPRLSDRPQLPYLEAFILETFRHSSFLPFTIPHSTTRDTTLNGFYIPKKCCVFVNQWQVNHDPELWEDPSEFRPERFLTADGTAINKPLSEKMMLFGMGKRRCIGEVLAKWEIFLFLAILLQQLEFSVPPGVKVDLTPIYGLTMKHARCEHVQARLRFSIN

[5] = Cardiovascular toxicity in rat assessed as aortic pathology at 1 mg/kg, po for 10 days; type: organism-based; conditions: in vivo, 240 h
Summary of the method: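 Exploratory toxicology studies of 10 days with daily oral dosing in rats and dogs. Cardiovascular findings, including valvulopathy and aortic pathology, were assessed.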

[6] = Cardiovascular toxicity in dog at 5 mg/kg, po dosed every 3 days on and 4 days off treatment regime for 1 month; type: organism-based, Canis lupus familiaris; conditions: in vivo
[7] = Half life in mouse hepatocytes; type: ADME, cell-based, Hepatocyte
[8] = Efflux ratio of permeability in human Caco2 cells; type: ADME, cell-based; conditions: Caco-2
Mus musculus = test: Antitumor activity in compound-mediated tumor cured C57Bl/6 mouse allografted with mouse MC38 cells assessed as tumor growth following rechallenge with newly implanted mouse LL2 cells treated at 3.75 to 15 mg/kg, po qd for 28 days and cotreated with anti-PD1 at 10 mg/kg, ip every 4 days for 3 doses prior to LL2 cells rechallenge by digital caliper analysis; type: functional, organism-based
Summary of the method: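 Mice cured by oral dosing plus anti-PD-1 (10 mg/kg IP, every 4 days, three doses) were re-implanted with MC38 or LL2 cells. Tumor growth was compared with naive mice.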

[9] = Metabolic stability of compound in human liver microsomes assessed as compound remaining; type: ADME, Microsome
[10] = Total AUC in Beagle dog at 1 mg/kg, iv; type: ADME, organism-based, Canis lupus familiaris; parameters: dose 1 mg/kg, time AUCmax, route intravenous; conditions: in vivo
Summary of the method: (§1)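 Male Beagle dogs (n = 2) were pretreated with pentagastrin and dosed iv at 1 mg/kg and po at 5 mg/kg. The oral vehicle was 5% ethanol, 45% PEG400 and 50% 25 mM acetate buffer pH 4.0. The iv vehicle was 5:45:50 EtOH/PEG400/saline at 1 mL/kg.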

[11] = Tmax in Balb/C mouse at 10 mg/kg, po; type: ADME, organism-based; conditions: in vivo
Summary of the method: (§2)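 Male Balb/C mice (n = 3) dosed iv at 5 mg/kg and po at 10 mg/kg. Vehicle was 70% 25 mM acetate buffer pH 4.0, 5% ethanol and 25% PEG 400.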

[12] = Total AUC in Balb/C mouse at 5 mg/kg, iv; type: ADME, organism-based; parameters: dose 5 mg/kg, route intravenous, time AUCmax; conditions: in vivo; summary of the method: as §2
[13] = MRT in Balb/C mouse at 5 mg/kg, iv; type: ADME, organism-based; conditions: in vivo; summary of the method: as §2
MC-38 [14] = test: Antitumour activity against mouse MC38 cells allografted in C57Bl/6 mouse assessed as reduction in tumour growth at 3.75 to 15 mg/kg, po qd for 28 days cotreated with anti-PD1 at 10 mg/kg, ip every 4 days for 3 doses by digital caliper analysis; type: functional, organism-based
Summary of the method: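 C57/BL6 mice received 0.1 mL of MC38 cells (1 × 10^7 cells/mL) subcutaneously in the right flank. Mice were randomized at about 100 mm3, typically day 5. Oral dosing was once daily for 28 days at 3.75, 7.5 or 15 mg/kg. Anti-PD-1 was given at 10 mg/kg IP every 4 days for three doses. Isotype IgG1 MOPC-21 served as control on the same schedule.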

[15] = Clearance in Balb/C mouse at 5 mg/kg, iv; type: ADME, organism-based; conditions: in vivo
Summary of the method: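 Male Balb/C mice, n = 3, dosed at 5 mg/kg iv or 10 mg/kg po. The vehicle was 70% 25 mM acetate buffer pH 4.0, 5% ethanol and 25% PEG 400.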

[16] = Half life in human liver microsomes in presence of NADPH; type: ADME, Microsome
[17] = Half life in dog hepatocytes; type: ADME, cell-based, Canis lupus familiaris, Hepatocyte
[18] = Intrinsic permeability in human Caco2 cells; type: ADME, cell-based; conditions: Caco-2
Cytochrome P450 2C9 = Cytochrome P450 2C9 (Homo sapiens, UniProt P11712); test: Inhibition of recombinant CYP2C9 (unknown origin); type: ADME
Cytochrome P450 2C9, sequence (P11712 whole entry): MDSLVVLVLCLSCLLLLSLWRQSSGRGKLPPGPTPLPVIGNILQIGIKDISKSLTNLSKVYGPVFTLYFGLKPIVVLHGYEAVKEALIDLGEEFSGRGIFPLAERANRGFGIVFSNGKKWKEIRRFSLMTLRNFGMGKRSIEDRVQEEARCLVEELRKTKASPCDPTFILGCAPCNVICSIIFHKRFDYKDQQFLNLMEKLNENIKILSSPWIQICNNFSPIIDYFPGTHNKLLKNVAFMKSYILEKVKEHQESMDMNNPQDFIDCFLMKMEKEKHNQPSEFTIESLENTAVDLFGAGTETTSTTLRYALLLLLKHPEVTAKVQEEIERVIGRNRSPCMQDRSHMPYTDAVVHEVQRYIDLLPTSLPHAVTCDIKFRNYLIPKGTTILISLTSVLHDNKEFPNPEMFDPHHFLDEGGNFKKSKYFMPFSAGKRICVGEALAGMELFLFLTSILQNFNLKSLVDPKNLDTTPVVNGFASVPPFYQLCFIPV

MC-38 [19] = test: Antitumour activity against mouse MC38 cells allografted in C57Bl/6 mouse assessed as reduction in tumour growth at 3.75 mg/kg, po dosed every 3 days on and 4 days off treatment regime and cotreated with anti-PD1 at 10 mg/kg, ip every 4 days for 3 doses measured for ten doubling times after cessation of treatment by digital caliper analysis; type: functional, organism-based
Summary of the method: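 MC38 cells (0.1 mL at 1 × 10^7 cells/mL) were implanted subcutaneously in the right flank of C57/BL6 mice. Randomization was at about 100 mm3, typically day 5. Oral dosing ran 3 days on, 4 days off, over 28 days. Anti-PD-1 was given at 10 mg/kg IP every 4 days for three doses, with isotype MOPC-21 IgG1 as control on the same schedule.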

TGF-beta receptor type-2 = TGF-beta receptor type-2 (Homo sapiens, UniProt P37173); test: Inhibition of wild type His-tagged TGFBR2 kinase domain (unknown origin) incubated for 1 hr by HTRF analysis
TGF-beta receptor type-2, sequence (P37173 whole entry, the tested form may be a part): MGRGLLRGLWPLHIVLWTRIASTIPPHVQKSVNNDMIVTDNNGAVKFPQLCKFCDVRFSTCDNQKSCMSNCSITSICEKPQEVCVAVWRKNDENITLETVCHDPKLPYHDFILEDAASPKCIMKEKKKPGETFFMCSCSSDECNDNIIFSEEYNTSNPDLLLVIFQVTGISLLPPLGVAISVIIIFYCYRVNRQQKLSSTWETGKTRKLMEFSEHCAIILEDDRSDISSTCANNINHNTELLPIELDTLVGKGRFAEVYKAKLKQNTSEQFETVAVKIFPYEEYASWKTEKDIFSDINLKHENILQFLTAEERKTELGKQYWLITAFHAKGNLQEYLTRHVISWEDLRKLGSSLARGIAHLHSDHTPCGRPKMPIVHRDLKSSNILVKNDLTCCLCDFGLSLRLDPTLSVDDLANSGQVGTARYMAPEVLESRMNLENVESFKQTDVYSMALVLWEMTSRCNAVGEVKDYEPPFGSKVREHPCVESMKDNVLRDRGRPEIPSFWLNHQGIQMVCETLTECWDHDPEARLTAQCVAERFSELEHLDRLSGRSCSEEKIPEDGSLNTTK

Cytochrome P450 2C19 = Cytochrome P450 2C19 (Homo sapiens, UniProt P33261); test: Induction of recombinant CYP2C19 (unknown origin) up to 24 microM; type: ADME; conditions: recombinant enzyme
Cytochrome P450 2C19, sequence (P33261 whole entry): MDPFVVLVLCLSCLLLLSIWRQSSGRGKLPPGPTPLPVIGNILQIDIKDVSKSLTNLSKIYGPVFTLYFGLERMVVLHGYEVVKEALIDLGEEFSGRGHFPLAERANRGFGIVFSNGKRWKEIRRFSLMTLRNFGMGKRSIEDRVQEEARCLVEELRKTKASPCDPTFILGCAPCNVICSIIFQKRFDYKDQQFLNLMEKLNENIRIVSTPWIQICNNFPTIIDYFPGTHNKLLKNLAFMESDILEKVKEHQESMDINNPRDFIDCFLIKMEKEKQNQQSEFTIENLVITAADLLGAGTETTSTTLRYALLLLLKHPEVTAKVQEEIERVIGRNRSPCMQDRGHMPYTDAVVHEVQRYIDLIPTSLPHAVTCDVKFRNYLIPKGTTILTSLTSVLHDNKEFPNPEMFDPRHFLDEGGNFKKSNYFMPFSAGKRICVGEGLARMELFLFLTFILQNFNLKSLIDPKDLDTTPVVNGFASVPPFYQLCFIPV

[20] = Protein binding in rat serum assessed as unbound fraction; type: ADME, cell-free
4T1 = test: Inhibition of metastasis in mouse 4T1 cells allografted in Balb/C mouse at 3.75 to 7.5 mg/kg, po qd for 28 days cotreated with anti-PD1 at 10 mg/kg, ip every 4 days for 3 doses by India ink/Fekete's solution based staining; type: functional, organism-based
[21] = Total AUC in Beagle dog at 5 mg/kg, po; type: ADME, organism-based, Canis lupus familiaris; parameters: dose 5 mg/kg, route oral, time AUCmax; conditions: in vivo; summary of the method: as §1
Cytochrome P450 2D6 = Cytochrome P450 2D6 (Homo sapiens, UniProt P10635); test: Inhibition of recombinant CYP2D6 (unknown origin); type: ADME
Cytochrome P450 2D6, sequence (P10635 whole entry): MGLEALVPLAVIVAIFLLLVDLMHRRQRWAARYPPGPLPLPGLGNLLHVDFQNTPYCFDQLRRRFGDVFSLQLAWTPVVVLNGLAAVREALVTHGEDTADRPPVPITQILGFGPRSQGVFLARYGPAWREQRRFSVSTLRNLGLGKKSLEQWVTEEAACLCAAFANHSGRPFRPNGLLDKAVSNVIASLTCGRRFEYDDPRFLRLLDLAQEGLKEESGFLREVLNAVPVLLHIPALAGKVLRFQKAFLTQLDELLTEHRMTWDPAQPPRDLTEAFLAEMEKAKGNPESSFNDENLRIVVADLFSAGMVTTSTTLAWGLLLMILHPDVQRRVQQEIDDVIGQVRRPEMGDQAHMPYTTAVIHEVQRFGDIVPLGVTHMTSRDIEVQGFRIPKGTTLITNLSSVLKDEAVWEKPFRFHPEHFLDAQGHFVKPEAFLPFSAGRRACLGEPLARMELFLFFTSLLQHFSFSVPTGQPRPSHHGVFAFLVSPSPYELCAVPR

Salmonella typhimurium = test: Genotoxicity against Salmonella typhimurium by Ames test; type: toxicity, organism-based; conditions: salmonella enterica subsp. enterica serovar typhimurium
TGF-beta receptor type-1 = TGF-beta receptor type-1 (Homo sapiens, UniProt P36897, T204D); test: Inhibition of His-tagged TGFBR1 kinase domain T204D mutant (unknown origin) incubated for 1 hr by HTRF analysis
TGF-beta receptor type-1, sequence (P36897 34-503 T204D limits assumed): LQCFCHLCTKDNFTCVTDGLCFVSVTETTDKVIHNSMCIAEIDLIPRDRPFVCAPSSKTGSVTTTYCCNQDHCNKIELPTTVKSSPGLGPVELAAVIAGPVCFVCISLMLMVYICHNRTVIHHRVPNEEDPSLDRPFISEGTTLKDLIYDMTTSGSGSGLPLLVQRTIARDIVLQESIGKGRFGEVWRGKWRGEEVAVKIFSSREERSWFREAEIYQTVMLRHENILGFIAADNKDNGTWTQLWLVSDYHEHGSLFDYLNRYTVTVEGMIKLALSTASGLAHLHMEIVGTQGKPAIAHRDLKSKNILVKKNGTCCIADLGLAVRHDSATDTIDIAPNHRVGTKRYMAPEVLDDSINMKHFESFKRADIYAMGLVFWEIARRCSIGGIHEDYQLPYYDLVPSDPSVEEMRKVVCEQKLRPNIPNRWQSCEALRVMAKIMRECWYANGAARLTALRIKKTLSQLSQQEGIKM

AUC [1]: 39.6 µM·h
fraction unbound [2]: 0.12
fraction unbound [3]: 0.13
half-life [4]: > 2 h
Activity (Cytochrome P450 1A2): Not Active
half-life [7]: 1.27 h
efflux ratio [8]: 2.5
Stability [9]: 77%
AUC [10]: 7 µM·h
Tmax [11]: 0.3 h
AUC [12]: 26.3 µM·h
MRT [13]: 9 h
clearance [15]: 8.3 mL/min/kg
half-life [16]: 0.383 h
half-life [17]: 1.03 h
Papp [18]: 27.2 ×10⁻⁶ cm/s
IC50 (Cytochrome P450 2C9): > 20 µM
IC50 (TGF-beta receptor type-2): > 15 µM
Activity (Cytochrome P450 2C19): Not Active
fraction unbound [20]: 0.1
AUC [21]: 35 µM·h
IC50 (Cytochrome P450 2D6): > 20 µM
IC50 (TGF-beta receptor type-1): 0.0016 µM
Structure (SMILES): N#Cc1cnc2ccc(-c3c(-c4ccc(F)c(Cl)c4)ncn3CCO)nn12
Activity [5]: Toxic
Activity [6]: Non-Toxic
Activity (Mus musculus): inactive
inhibition (MC-38 [14]): Active
inhibition (MC-38 [19]): Active
inhibition (4T1): Active
Activity (Salmonella typhimurium): Non-Toxic
